The values that follow come from ChEMBL document CHEMBL1130413, “Novel 3'-C/N-substituted 2',3'-beta-D-dideoxynucleosides as potential chemotherapeutic agents. 1. Thymidine derivatives: synthesis, structure, and broad spectrum antiviral properties” (J Med Chem, 1997).

In assay [1] the test system is E6SM. As to the kind of experiment: 50% Minimum inhibitory concentration which is required to reduce cytopathogenicity induced by (F) strain of HSV-1 virus on human E6SM cells. Format: functional. An outline of the steps: (§1)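 Confluent cell monolayers infected with 100 CCID50 virus and left 1 h for adsorption. Residual virus then removed and compound added at serial dilutions (400, 200, 100 ... µg/mL). Value is the concentration giving 50% reduction of CPE.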
A general note: Damage to the host cells serves as the signal in cytopathic effect assays.

The subject of assay [2] is HEL. In words: 50% Minimum inhibitory concentration which is required to reduce cytopathogenicity induced by (KOS) strain of HSV-1 virus on human embryonic HEL cells. It is filed as functional. An outline of the steps: as §1
The test system of assay [3] is E6SM. In words: 50% Minimum inhibitory concentration which is required to reduce cytopathogenicity induced by (KOS) strain of HSV-1 virus on human E6SM cells. It is filed as functional. In short, it runs like this: as §1
Assay [4] deals with E6SM. As to the kind of experiment: 50% Minimum inhibitory concentration which is required to reduce cytopathogenicity induced by (196) strain of HSV-2 virus on human E6SM cells. Format: functional. In short, it runs like this:
as §1

In assay [5] the test system is HEL. In words: 50% Minimum inhibitory concentration which is required to reduce cytopathogenicity induced by (G) strain of HSV-2 virus on human embryonic HEL cells. It is filed as functional. An outline of the steps: as §1
In assay [6] the test system is E6SM. In words: 50% Minimum inhibitory concentration which is required to reduce cytopathogenicity induced by (Mc Intyre) strain of HSV-1 virus on human E6SM cells. It is filed as functional. In short, it runs like this: as §1
In assay [7] the test system is E6SM. As to the kind of experiment: 50% Minimum inhibitory concentration which is required to reduce cytopathogenicity induced by TK-(B2006) strain of HSV-1 virus on human E6SM cells. It is filed as functional. An outline of the steps: as §1
The subject of assay [8] is HEL. In words: 50% Minimum inhibitory concentration which is required to reduce cytopathogenicity induced by TK-(B2006) strain of HSV-1 virus on human embryonic HEL cells. It is filed as functional. In short, it runs like this:
as §1

In assay [9] the test system is HEL. As to the kind of experiment: 50% Minimum inhibitory concentration which is required to reduce cytopathogenicity induced by (Mc Intyre) strain of HSV-1 virus on human embryonic HEL cells. It is filed as functional. An outline of the steps: as §1
Assay [10] concerns E6SM. In words: 50% Minimum inhibitory concentration which is required to reduce cytopathogenicity induced by (G) strain of HSV-2 virus on human E6SM cells. Format: functional. An outline of the steps: as §1
The subject of assay [11] is HEL. In words: 50% Minimum inhibitory concentration which is required to reduce cytopathogenicity induced by (Lyons) strain of HSV-2 virus on human embryonic HEL cells. Format: functional. An outline of the steps:
as §1

Assay [12] deals with E6SM. As to the kind of experiment: 50% Minimum inhibitory concentration which is required to reduce cytopathogenicity induced by (Lyons) strain of HSV-2 virus on human E6SM cells. It is filed as functional. In short, it runs like this:
as §1

Assay [13] is described as follows: Minimum cytotoxic concentration which causes microscopically detectable alteration of normal cell morphology after 2 days of incubation. It is filed as functional. To be noted: 48 h. An outline of the steps:
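Uninfected E6SM cells exposed to compound for 2 days. Minimum concentration giving a microscopically detectable change in normal cell morphology recorded.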

Assay [14] concerns MT4. In words: Cytotoxic concentration which is required to reduce human MT-4 cell viability by 50%. It is filed as functional.
Assay [15] deals with CCRF-CEM. As to the kind of experiment: 50% effective concentration of compound which is required to protect human CEM cells against HIV-1 induced giant cell formation. It is filed as functional, cell-based. In short, it runs like this:
(§2)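 CEM cells at 250000–300000 cells/mL infected with HIV-1 (IIIB) or HIV-2 (ROD) at 100 CCID50/mL. Infected cells mixed with serial compound dilutions and incubated 4 days at 37 °C. Syncytium (giant cell) formation then scored. Values averaged over two independent experiments.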

In assay [16] the test system is CEM-TK(-). As to the kind of experiment: 50% effective concentration of compound which is required to protect Thymidine kinase deficient human CEM (CEM/TK-) cells against HIV-2. Format: functional, cell-based.
In assay [17] the test system is CEM-TK(-). In words: Cytotoxic concentration which is required to reduce CEM/TK- cell viability by 50%. It is filed as functional. To be noted: Homo sapiens.
In assay [18] the test system is MT4. As to the kind of experiment: 50% effective concentration of compound which is required to protect human MT-4 cells against cytopathogenicity of HIV-1. It is filed as functional, cell-based.
For assay [19], the system named is CCRF-CEM. In words: 50% effective concentration of compound which is required to protect human CEM cells against HIV-2 induced giant cell formation. It is filed as functional, cell-based. An outline of the steps: as §2
Assay [20] can be described thus: Selectivity index of HIV-1 and HIV-2 with respect to MT-4 cells. It is filed as functional, MT4. An outline of the steps:
(§3)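 Selectivity index calculated as average CC50 divided by average EC50. Each average comes from two independent experiments, using HIV-1 (IIIB) and HIV-2 (ROD) in CEM or MT-4 cells.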

Assay [21] has as its system CCRF-CEM. As to the kind of experiment: Cytotoxic concentration which is required to reduce human CEM cell viability by 50%. Format: functional. In short, it runs like this:
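Human CEM or Molt-4 cells seeded at 7.5 × 10^5 cells/mL with varying compound concentrations. Incubated 3 days at 37 °C in humidified CO2. Viable cells counted with a Coulter counter. Value is the concentration reducing viable cell number by 50%.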

Assay [22] can be described thus: Selectivity index of HIV-1 and HIV-2 with respect to CEM cells. It is filed as functional, CCRF-CEM. An outline of the steps: as §3
Assay [23] concerns MT4. In words: 50% effective concentration of compound which is required to protect human MT-4 cells against cytopathogenicity of HIV-2. Format: functional, cell-based.

Values after ≈ are worked out from the molar mass of the structure shown. Where only a bound is given, the exact number is not on record here.

Consider `O=c1[nH]c(=O)n([C@H]2C[C@H](O)[C@@H](CO)O2)cc1/C=C/Br` [BRIVUDINE], for which the MIC with E6SM [1] was 0.02 µg/mL (≈ 0.06 µM); in the assay on HEL [2], 0.005 µg/mL (≈ 0.015 µM); in the assay with E6SM [3], 0.007 µg/mL (≈ 0.021 µM); in the assay with E6SM [4], greater than 400 µg/mL; against HEL [5], 30 µg/mL (≈ 90.1 µM); in the assay on E6SM [6], 90 µg/mL (≈ 270 µM). The MIC in the assay on E6SM [7] was 10 µg/mL (≈ 30 µM); against HEL [8], 50 µg/mL (≈ 150 µM); against HEL [9], 0.003 µg/mL (≈ 0.00901 µM); in the assay on E6SM [10], 90 µg/mL (≈ 270 µM); against HEL [11], 5 µg/mL (≈ 15 µM); against E6SM [12], greater than 400 µg/mL. In addition, the MCC in assay [13] was greater than 300 µg/mL.

As to `Nc1nc2c(ncn2COC(CO)CO)c(=O)[nH]1` [GANCICLOVIR], the MIC stood at 0.002 µg/mL (≈ 0.00784 µM) in the assay with E6SM [1]; 0.001 µg/mL (≈ 0.00392 µM) against E6SM [3]; 0.006 µg/mL (≈ 0.0235 µM) with E6SM [4]; 0.003 µg/mL (≈ 0.0118 µM) with E6SM [6]; 5 µg/mL (≈ 19.6 µM) in the assay with E6SM [7]; 0.002 µg/mL (≈ 0.00784 µM) against E6SM [10]. In the assay on E6SM [12], this compound yielded an MIC of 0.002 µg/mL (≈ 0.00784 µM). In assay [13], this compound came in with an MCC greater than 100 µg/mL.

Consider `NC(=O)c1ncn([C@@H]2O[C@H](CO)[C@@H](O)[C@H]2O)n1` [RIBAVIRIN], for which the MIC in the assay on E6SM [1] was determined as 80 µg/mL (≈ 328 µM); against E6SM [3] it was 60 µg/mL (≈ 246 µM); with E6SM [4] it was 150 µg/mL (≈ 614 µM); in the assay with E6SM [6], 90 µg/mL (≈ 369 µM); against E6SM [7], 150 µg/mL (≈ 614 µM); in the assay on E6SM [10], 50 µg/mL (≈ 205 µM). In the assay with E6SM [12], this compound showed an MIC of 100 µg/mL (≈ 409 µM). For the same compound, the MCC in assay [13] was greater than 400 µg/mL.

Turning to `Cc1cn([C@H]2C[C@H](N=[N+]=[N-])[C@@H](CO)O2)c(=O)[nH]c1=O` [ZIDOVUDINE], the figures for the CC50 in the assay on MT4 [14], with CEM-TK(-) [17] and with CCRF-CEM [21] were 1.5 µg/mL (≈ 5.61 µM), greater than 200 µg/mL and greater than 100 µg/mL, respectively. Further, the EC50 (usually the concentration at which the effect is half-maximal) was 0.0007 µg/mL (≈ 0.00262 µM) with CCRF-CEM [15]; greater than 25 µg/mL in the assay on CEM-TK(-) [16]; 0.0005 µg/mL (≈ 0.00187 µM) in the assay with MT4 [18]; 0.0009 µg/mL (≈ 0.00337 µM) in the assay with CCRF-CEM [19]; 0.0007 µg/mL (≈ 0.00262 µM) in the assay with MT4 [23]. Further, the figures for the Selectivity index in assay [20] and in assay [22] were 3000 and greater than 100000, respectively.
